Test system: HEK-293T
Test: Multiplex assay against HEK293T
Type: toxicity, cell-based
Conditions: human
Method in brief: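 Four dyes were applied at seeding to live cells: Hoechst33342, BioTracker Green Microtubule Cytoskeleton Dye, MitoTracker Red and Annexin V Alexa Fluor 680. Imaging after compound addition used a CQ1 microscope at 37°C and 5% CO2. CellPathfinder machine-learning gating then sorted cells into Hoechst high-intensity objects or normal cells, normal cells into healthy, pyknosed or fragmented nuclei, and pyknosed cells into mitotic or apoptotic, with tubulin, mitochondrial-mass and membrane-permeability phenotypes given as per cents of healthy-nucleus cells.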

[1] = 12 h, 1 µM, compound concentration 1 uM, replicate 1
[2] = 12 h, 1 µM, compound concentration 1 uM, replicate 2
[3] = 12 h, 10 µM, compound concentration 10 uM, replicate 1
[4] = 12 h, 10 µM, compound concentration 10 uM, replicate 2
[5] = 24 h, 1 µM, compound concentration 1 uM, replicate 1
[6] = 24 h, 1 µM, compound concentration 1 uM, replicate 2
[7] = 24 h, 10 µM, compound concentration 10 uM, replicate 1
[8] = 24 h, 10 µM, compound concentration 10 uM, replicate 2
[9] = 48 h, 1 µM, compound concentration 1 uM, replicate 1
[10] = 48 h, 1 µM, compound concentration 1 uM, replicate 2
[11] = 48 h, 10 µM, compound concentration 10 uM, replicate 1
[12] = 48 h, 10 µM, compound concentration 10 uM, replicate 2

CC(C)(O)C(=O)N1CCN(c2ccc(C(F)(F)F)c(C3=C(c4c[nH]c5ccccc45)C(=O)NC3=O)c2)CC1
Population Apoptotic (%) [1]: 33% | Population Fragmented Nuclei (%) [1]: 4% | Population Healthy Nuclei (%) [1]: 78% | Population Hoechst High Intensity Objects (%) [1]: 8% | Population Membrane Permeable-Phenotype (%) [1]: 0% | Population Mitochondria Different-Phenotype (%) [1]: 43% | Population Mitotic Cells (%) [1]: 66% | Population Normal (%) [1]: 91% | Population Pyknosed Nuclei (%) [1]: 16% | Population Tubulin-Different-Phenotype (%) [1]: 28% | Total Cell Count [1]: 381 | Population Apoptotic (%) [2]: 46% | Population Fragmented Nuclei (%) [2]: 5% | Population Healthy Nuclei (%) [2]: 76% | Population Hoechst High Intensity Objects (%) [2]: 7% | Population Mitochondria Different-Phenotype (%) [2]: 58% | Population Mitotic Cells (%) [2]: 53% | Population Normal (%) [2]: 92% | Population Pyknosed Nuclei (%) [2]: 17% | Population Tubulin-Different-Phenotype (%) [2]: 30% | Total Cell Count [2]: 293 | Population Apoptotic (%) [3]: 51% | Population Fragmented Nuclei (%) [3]: 4% | Population Healthy Nuclei (%) [3]: 74% | Population Hoechst High Intensity Objects (%) [3]: 10% | Population Membrane Permeable-Phenotype (%) [3]: 0% | Population Mitochondria Different-Phenotype (%) [3]: 61% | Population Mitotic Cells (%) [3]: 48% | Population Normal (%) [3]: 89% | Population Pyknosed Nuclei (%) [3]: 20% | Population Tubulin-Different-Phenotype (%) [3]: 62% | Total Cell Count [3]: 338 | Population Apoptotic (%) [4]: 72% | Population Fragmented Nuclei (%) [4]: 3% | Population Healthy Nuclei (%) [4]: 75% | Population Hoechst High Intensity Objects (%) [4]: 7% | Population Mitochondria Different-Phenotype (%) [4]: 90% | Population Mitotic Cells (%) [4]: 27% | Population Normal (%) [4]: 92% | Population Pyknosed Nuclei (%) [4]: 21% | Population Tubulin-Different-Phenotype (%) [4]: 63% | Total Cell Count [4]: 203 | Population Apoptotic (%) [5]: 33% | Population Fragmented Nuclei (%) [5]: 8% | Population Healthy Nuclei (%) [5]: 74% | Population Hoechst High Intensity Objects (%) [5]: 5% | Population Membrane Permeable-Phenotype (%) [5]: 0% | Population Mitochondria Different-Phenotype (%) [5]: 32% | Population Mitotic Cells (%) [5]: 66% | Population Normal (%) [5]: 94% | Population Pyknosed Nuclei (%) [5]: 17% | Population Tubulin-Different-Phenotype (%) [5]: 19% | Total Cell Count [5]: 469 | Population Apoptotic (%) [6]: 29% | Population Fragmented Nuclei (%) [6]: 5% | Population Healthy Nuclei (%) [6]: 79% | Population Mitochondria Different-Phenotype (%) [6]: 48% | Population Mitotic Cells (%) [6]: 70% | Population Pyknosed Nuclei (%) [6]: 14% | Total Cell Count [6]: 335 | Population Apoptotic (%) [7]: 45% | Population Fragmented Nuclei (%) [7]: 6% | Population Healthy Nuclei (%) [7]: 71% | Population Hoechst High Intensity Objects (%) [7]: 4% | Population Membrane Permeable-Phenotype (%) [7]: 1% | Population Mitochondria Different-Phenotype (%) [7]: 48% | Population Mitotic Cells (%) [7]: 54% | Population Normal (%) [7]: 95% | Population Pyknosed Nuclei (%) [7]: 22% | Population Tubulin-Different-Phenotype (%) [7]: 43% | Total Cell Count [7]: 387 | Population Apoptotic (%) [8]: 66% | Population Fragmented Nuclei (%) [8]: 2% | Population Hoechst High Intensity Objects (%) [8]: 7% | Population Membrane Permeable-Phenotype (%) [8]: 0% | Population Mitochondria Different-Phenotype (%) [8]: 84% | Population Mitotic Cells (%) [8]: 34% | Population Normal (%) [8]: 92% | Population Pyknosed Nuclei (%) [8]: 25% | Population Tubulin-Different-Phenotype (%) [8]: 60% | Total Cell Count [8]: 212 | Population Apoptotic (%) [9]: 25% | Population Fragmented Nuclei (%) [9]: 9% | Population Healthy Nuclei (%) [9]: 79% | Population Hoechst High Intensity Objects (%) [9]: 2% | Population Membrane Permeable-Phenotype (%) [9]: 0% | Population Mitochondria Different-Phenotype (%) [9]: 21% | Population Mitotic Cells (%) [9]: 74% | Population Normal (%) [9]: 97% | Population Pyknosed Nuclei (%) [9]: 10% | Population Tubulin-Different-Phenotype (%) [9]: 14% | Total Cell Count [9]: 780 | Population Apoptotic (%) [10]: 27% | Population Fragmented Nuclei (%) [10]: 10% | Population Hoechst High Intensity Objects (%) [10]: 5% | Population Mitochondria Different-Phenotype (%) [10]: 29% | Population Mitotic Cells (%) [10]: 72% | Population Normal (%) [10]: 94% | Population Tubulin-Different-Phenotype (%) [10]: 15% | Total Cell Count [10]: 571 | Population Apoptotic (%) [11]: 54% | Population Fragmented Nuclei (%) [11]: 8% | Population Healthy Nuclei (%) [11]: 71% | Population Hoechst High Intensity Objects (%) [11]: 8% | Population Membrane Permeable-Phenotype (%) [11]: 0% | Population Mitochondria Different-Phenotype (%) [11]: 53% | Population Mitotic Cells (%) [11]: 45% | Population Normal (%) [11]: 91% | Population Pyknosed Nuclei (%) [11]: 19% | Population Tubulin-Different-Phenotype (%) [11]: 25% | Total Cell Count [11]: 467 | Population Apoptotic (%) [12]: 78% | Population Fragmented Nuclei (%) [12]: 9% | Population Mitochondria Different-Phenotype (%) [12]: 71% | Population Mitotic Cells (%) [12]: 21% | Population Tubulin-Different-Phenotype (%) [12]: 40% | Total Cell Count [12]: 227

Source: ChEMBL document CHEMBL5058577, “EUbOPEN Chemogenomics Library 2 (Multiplex)” (2022)
